In data set [1] the test system is Human immunodeficiency virus 1. Description: Antiviral activity against HIV1 3B laboratory isolate assessed as inhibition of virus-induced cytopathogenicity by MTT assay. It counts as functional, organism-based. Conditions: Human immunodeficiency virus 1, 3B. In a few lines:
(§1)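 Infection of PM1/CCR5 cells; tropism/subtype of each strain: IIIB X4 Sub B, 89.6 dual Sub B, KYAG and fTOI R5 Sub B (primary isolates). Viability read by MTT. […] Means of at least three experiments; tested up to 100 uM.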
(Cytopathic effects are the visible damage that an infection or toxin causes in cultured cells.)

Data set [2] relates to Human immunodeficiency virus 1. Kind of data set: Antiviral activity against HIV1 KYAG primary isolate assessed as inhibition of virus-induced cytopathogenicity by MTT assay. In kind it is functional, organism-based. Conditions: Human immunodeficiency virus 1, KYAG. The essentials:
as §1

In data set [3] the test system is Human immunodeficiency virus 1. Kind of data set: Antiviral activity against HIV1 89.6 laboratory isolate assessed as inhibition of virus-induced cytopathogenicity by MTT assay. It counts as functional, organism-based. Conditions: Human immunodeficiency virus 1, isolate 89.6. The essentials: as §1
Data set [4] is described as follows: Cytotoxicity against mock-infected CCR5 expressing human PM1 cells by MTT assay. It counts as cell-based.
For data set [5], the system named is Human immunodeficiency virus 1. Description: Antiviral activity against HIV1 fTOI primary isolate assessed as inhibition of virus-induced cytopathogenicity by MTT assay. It counts as functional, organism-based. Conditions: Human immunodeficiency virus 1, fTOI. The essentials: as §1
The next data set has as its system PM1. Description: Inhibition of gp120 binding to CD4 in HIV1 JR-FL infected human PM1 cells assessed as binding of anti-envelope CD4-induced monoclonal antibody 4C11 to envelope expressing cell surface at 100 uM pretreated 15 mins before 4C11 addition by FACS analysis. It counts as cell-based. Conditions: Human immunodeficiency virus 1. In a few lines: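 PM1 cells chronically infected with JR-FL (R5, Sub B) preincubated 15 min with compound at 100 uM (sCD4 11 nM as reference), then anti-HIV-1 mAb 4C11 at 4 °C for 15 min. After PBS wash, stained with FITC goat anti-human IgG; flow cytometry on gated PM1 cells, anti-CD19 control antibody; read as 4C11 mean fluorescence intensity. Minimum two independent experiments.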
Background: Flow cytometry measures light scatter and fluorescence of single cells or particles in a stream.

Data set [6] is described as follows: Inhibition of HIV1 gp120 binding to CD4. More on the design: species or system Human immunodeficiency virus 1.

Structures are written as SMILES. Calls of active or inactive are those of the source. The rule behind the calls is not given here. Where only a bound is given, the exact number is not on record here.

In general, IC50 refers to the concentration that gives 50% inhibition. In general, CC50 refers to the concentration giving 50% cytotoxicity. Consider `COc1ccc(NC(=O)C(=O)NC2CC(C)(C)NC(C)(C)C2)cc1`, for which the IC50 in data set [1], in data set [2] and in data set [3] was more than 100 µM in each case. The same molecule yielded a CC50 in data set [4] of 340 µM.

As for `CC1(C)CC(NC(=O)C(=O)Nc2ccc(Cl)cc2)CC(C)(C)N1`, the IC50 in data set [1] was 8 µM; in data set [5] it was 5 µM; in data set [2] it was more than 30 µM; in data set [3], 10 µM. Further, in the data set with PM1, the result was Active. The same molecule registered a CC50 in data set [4] of 170 µM.

Consider `CC1(C)CC(NC(=O)C(=O)Nc2ccc([N+](=O)[O-])cc2)CC(C)(C)N1`, for which the IC50 in data set [3] is 42 µM. This molecule yielded a CC50 in data set [4] of 230 µM.

As usually defined, the Kd is a measure of binding affinity in units of concentration. A low value points to higher affinity. For the molecule `CC1(C)CC(NC(=O)C(=O)Nc2ccc(Br)cc2)CC(C)(C)N1`, the IC50 came out at 4 µM in data set [1] and 9 µM in data set [3]. In addition, binding in data set [6] was characterised by a dissociation constant (Kd) of 2.2 µM. Further, the CC50 in data set [4] stood at 150 µM.

As for `Cc1ccc(NC(=O)C(=O)NC2CC(C)(C)NC(C)(C)C2)cc1`, the IC50 in data set [1] was determined as 23 µM; in data set [5] it was 16 µM; in data set [2], 51 µM; in data set [3], 41 µM. Further, the result in the data set on PM1 was Active.

For the molecule `CC1(C)CC(NC(=O)C(=O)Nc2ccccc2)CC(C)(C)N1`, the IC50 was more than 100 µM in data set [1], 81 µM in data set [5], more than 100 µM in data set [2] and more than 100 µM in data set [3]. Moreover, the outcome in the data set with PM1 was inactive. The molecule further showed a CC50 in data set [4] of 350 µM.

Regarding `CC1(C)CC(NC(=O)C(=O)Nc2ccc(C(F)(F)F)cc2)CC(C)(C)N1`, the IC50 in data set [3] was 27 µM. In addition, in data set [4], the CC50 is 72 µM.

As to `CC1(C)CC(NC(=O)C(=O)Nc2ccc(F)cc2)CC(C)(C)N1`, the IC50 in data set [1] is 61 µM; in data set [2], more than 100 µM; in data set [3], 81 µM. Also, in data set [4], the CC50 is 320 µM.
